Experimental data as given in ChEMBL document CHEMBL1782004, “Pyrimidine nucleotides with 4-alkyloxyimino and terminal tetraphosphate δ-ester modifications as selective agonists of the P2Y(4) receptor” (J Med Chem, 2011).
Activity calls are given as the source filed them. No cut-off for these calls is given here.

What was measured:
P2Y purinoceptor 4 [1] = target: T1, P2Y purinoceptor 4 (Homo sapiens, UniProt P51582); experiment: Agonist activity at human recombinant P2Y4 receptor expressed in human 1321N1 cells assessed as [3H]inositol phosphate production after 30 mins by scintillation proximity assay; format: functional, cell-based
T1 sequence (P51582 whole entry): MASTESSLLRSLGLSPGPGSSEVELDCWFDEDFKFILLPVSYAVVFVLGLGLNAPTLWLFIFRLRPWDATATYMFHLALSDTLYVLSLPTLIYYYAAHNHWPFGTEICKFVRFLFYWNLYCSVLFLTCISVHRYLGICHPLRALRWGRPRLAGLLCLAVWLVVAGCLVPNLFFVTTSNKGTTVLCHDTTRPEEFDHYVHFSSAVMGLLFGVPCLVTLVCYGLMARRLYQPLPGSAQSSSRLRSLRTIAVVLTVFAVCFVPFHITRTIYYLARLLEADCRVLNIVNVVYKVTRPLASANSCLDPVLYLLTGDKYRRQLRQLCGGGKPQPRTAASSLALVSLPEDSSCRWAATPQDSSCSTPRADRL
Procedure, shortened: (§1)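 Stable 1321N1 human astrocytoma lines expressing human P2Y2, P2Y4 or P2Y6 were seeded at 20,000 cells/well two days ahead. They were labelled for 16 h with 1.0 μCi myo-[3H]inositol in serum-free, inositol-free DMEM. Cells were then challenged with agonist in HEPES pH 7.3/HBSS containing LiCl for 30 min at 37°C. The reaction was stopped with ice-cold 50 mM formic acid and [3H]inositol phosphates were read by SPA.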

P2Y purinoceptor 2 [2] = target: T2, P2Y purinoceptor 2 (Homo sapiens, UniProt P41231); experiment: Agonist activity at human recombinant P2Y2 receptor expressed in human 1321N1 cells assessed as [3H]inositol phosphate production after 30 mins by scintillation proximity assay; format: functional, cell-based
T2 sequence (P41231 whole entry): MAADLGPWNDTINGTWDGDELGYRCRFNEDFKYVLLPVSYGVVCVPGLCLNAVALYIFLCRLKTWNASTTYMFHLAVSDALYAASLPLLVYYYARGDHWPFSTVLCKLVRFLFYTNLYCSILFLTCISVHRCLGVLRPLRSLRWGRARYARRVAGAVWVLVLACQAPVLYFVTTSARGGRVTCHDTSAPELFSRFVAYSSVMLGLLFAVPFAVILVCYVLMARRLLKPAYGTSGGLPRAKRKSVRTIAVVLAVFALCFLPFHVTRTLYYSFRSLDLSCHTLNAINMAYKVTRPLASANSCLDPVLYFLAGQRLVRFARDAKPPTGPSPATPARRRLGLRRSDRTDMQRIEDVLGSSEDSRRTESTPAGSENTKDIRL
Procedure, shortened: as §1, with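 “ahead.” for “ahead. They were labelled for 16 h with 1.0 μCi myo-[3H]inositol in serum-free, inositol-free DMEM.”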

P2Y purinoceptor 6 [3] = target: T3, P2Y purinoceptor 6 (Homo sapiens, UniProt Q15077); experiment: Agonist activity at human recombinant P2Y6 receptor expressed in human 1321N1 cells assessed as [3H]inositol phosphate production at 10 uM after 30 mins by scintillation proximity assay; format: functional, cell-based
T3 sequence (Q15077 whole entry): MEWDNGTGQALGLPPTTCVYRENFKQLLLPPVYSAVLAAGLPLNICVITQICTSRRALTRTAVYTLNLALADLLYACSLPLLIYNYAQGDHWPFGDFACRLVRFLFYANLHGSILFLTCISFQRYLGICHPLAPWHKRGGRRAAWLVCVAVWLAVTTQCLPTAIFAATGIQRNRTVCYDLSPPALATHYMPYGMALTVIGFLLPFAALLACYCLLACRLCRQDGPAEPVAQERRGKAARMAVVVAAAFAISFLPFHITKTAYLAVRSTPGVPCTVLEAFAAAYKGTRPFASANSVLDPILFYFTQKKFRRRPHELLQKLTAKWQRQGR

P2Y purinoceptor 4 [4] = target: T1, P2Y purinoceptor 4; experiment: Agonist activity at human recombinant P2Y4 receptor expressed in human 1321N1 cells assessed as [3H]inositol phosphate production at 10 uM after 30 mins by scintillation proximity assay; format: functional, cell-based
P2Y purinoceptor 2 [5] = target: T2, P2Y purinoceptor 2; experiment: Agonist activity at human recombinant P2Y2 receptor expressed in human 1321N1 cells assessed as [3H]inositol phosphate production at 10 uM after 30 mins by scintillation proximity assay; format: functional, cell-based
P2Y purinoceptor 2 [6] = target: T2, P2Y purinoceptor 2; experiment: Ratio of EC50 for human recombinant P2Y2 receptor expressed in human 1321N1 cells to EC50 for human recombinant P2Y4 receptor expressed in human 1321N1 cells; format: cell-based
1321-N1 = experiment: Ratio of EC50 for human recombinant P2Y6 receptor expressed in human 1321N1 cells to EC50 for human recombinant P2Y4 receptor expressed in human 1321N1 cells; format: cell-based
P2Y purinoceptor 6 [7] = target: T3, P2Y purinoceptor 6; experiment: Agonist activity at human recombinant P2Y6 receptor expressed in human 1321N1 cells assessed as [3H]inositol phosphate production after 30 mins by scintillation proximity assay; format: functional, cell-based
Procedure, shortened: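 1321N1 astrocytoma cells stably expressing human P2Y6, seeded 2 days ahead and labelled 16 h with myo-[3H]inositol in serum-free inositol-free DMEM. Agonist added as five-fold concentrate in HEPES pH 7.3/HBSS with 50 mM LiCl, 30 min at 37°C. Stopped with ice-cold 50 mM formic acid. EC50 from four-parameter logistic fit; triplicates, three to six experiments; UDP reference curve.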

P2Y purinoceptor 2 [8] = target: T2, P2Y purinoceptor 2; experiment: Agonist activity at human P2Y2; format: functional
P2Y purinoceptor 4 [9] = target: T1, P2Y purinoceptor 4; experiment: Agonist activity at human P2Y4; format: functional
[10] = Ratio of EC50 for P2Y6 to EC50 for P2Y2
[11] = Ratio of EC50 for P2Y4 to EC50 for P2Y2
Oocyte = experiment: Ratio of EC50 for rat P2Y2 expressed in Xenopus oocytes to EC50 for rat P2Y4 expressed in Xenopus oocytes; format: cell-based

SMILES | EC50 (P2Y purinoceptor 4 [1]) | EC50 (P2Y purinoceptor 2 [2]) | Activity (P2Y purinoceptor 6 [3]) | EC50 (P2Y purinoceptor 6 [7]) | also measured
CC(C)(C)ONc1ccn([C@@H]2O[C@H](COP(=O)(O)OP(=O)(O)OP(=O)(O)O)[C@@H](O)[C@H]2O)c(=O)n1 | 2110 nM | 1500 nM | – | – | –
O=c1[nH]/c(=N\OCCc2ccccc2)ccn1[C@@H]1O[C@H](COP(=O)(O)OP(=O)(O)OP(=O)(O)O)[C@@H](O)[C@H]1O | – | – | – | – | Ratio EC50 (P2Y purinoceptor 2 [6]): 16; Ratio EC50 (1321-N1): 17
O=c1ccn([C@@H]2O[C@H](COP(=O)(O)OP(=O)(O)OP(=O)(O)OP(=O)(O)Oc3cccc([N+](=O)[O-])c3)[C@@H](O)[C@H]2O)c(=O)[nH]1 | 2540 nM | 3330 nM | < 50% | – | –
O=c1ccn([C@@H]2O[C@H](COP(=O)(O)OP(=O)(O)OP(=O)(O)OP(=O)(O)Oc3ccc(Cl)cc3)[C@@H](O)[C@H]2O)c(=O)[nH]1 | – | 6600 nM | – | – | –
O=c1ccn([C@@H]2O[C@H](COP(=O)(O)OP(=O)(O)OP(=O)(O)OP(=O)(O)Oc3ccc([N+](=O)[O-])cc3)[C@@H](O)[C@H]2O)c(=O)[nH]1 | – | 4850 nM | < 50% | – | Activity (P2Y purinoceptor 4 [4]): < 50%
COc1ccc(OP(=O)(O)OP(=O)(O)OP(=O)(O)OP(=O)(O)OC[C@H]2O[C@@H](n3ccc(=O)[nH]c3=O)[C@H](O)[C@@H]2O)cc1 | – | – | < 50% | – | Activity (P2Y purinoceptor 4 [4]): < 50%; Activity (P2Y purinoceptor 2 [5]): < 50%
O=c1ccn([C@@H]2O[C@H](COP(=O)(O)OP(=O)(O)OP(=O)(O)OP(=O)(O)Oc3cccc(Cl)c3)[C@@H](O)[C@H]2O)c(=O)[nH]1 | – | 840 nM | – | 3690 nM | Activity (P2Y purinoceptor 4 [4]): inactive
O=c1ccn([C@@H]2O[C@H](COP(=O)(O)OP(=O)(O)OP(=O)(O)OP(=O)(O)O[C@H]3O[C@H](CO)[C@H](O)[C@H](O)[C@H]3O)[C@@H](O)[C@H]2O)c(=O)[nH]1 | – | 940 nM | – | – | –
[N-]=[N+]=N[C@@H]1[C@H](O)[C@@H](COP(=O)(O)OP(=O)(O)OP(=O)(O)O)O[C@H]1n1ccc(=O)[nH]c1=O | – | – | – | – | EC50 (P2Y purinoceptor 2 [8]): 5000 nM
O=c1ccn([C@@H]2O[C@H](COP(=O)(O)OP(=O)(O)OP(=O)(O)OP(=O)(O)O[C@H]3O[C@H](CO)[C@@H](O)[C@H](O)[C@H]3F)[C@@H](O)[C@H]2O)c(=O)[nH]1 | – | – | < 50% | – | Activity (P2Y purinoceptor 4 [4]): < 50%; Activity (P2Y purinoceptor 2 [5]): < 50%
O=c1ccn([C@@H]2O[C@H](COP(=O)(O)OP(=O)(O)OP(=O)(O)OP(=O)(O)O[C@H]3OC[C@@H](O)[C@H](O)[C@H]3O)[C@@H](O)[C@H]2O)c(=O)[nH]1 | 620 nM | 2770 nM | – | 4900 nM | –
O=c1ccn([C@@H]2O[C@H](COP(=O)(O)OP(=O)(O)OP(=O)(O)OP(=O)(O)Oc3ccccc3)[C@@H](O)[C@H]2O)c(=O)[nH]1 | – | 2760 nM | inactive | – | Activity (P2Y purinoceptor 4 [4]): inactive
O=c1ccn([C@@H]2O[C@H](COP(=O)(O)OP(=O)(O)OP(=O)(O)OP(=O)(O)OC[C@H]3O[C@@H](n4ccc(=O)[nH]c4=O)[C@H](O)[C@@H]3O)[C@@H](O)[C@H]2O)c(=O)[nH]1 [DIQUAFOSOL TETRASODIUM] | – | – | – | – | EC50 (P2Y purinoceptor 4 [9]): 870 nM
O=c1ccn([C@@H]2O[C@H](COP(=O)(O)OP(=O)(O)OP(=O)(O)OP(=O)(O)O[C@H]3O[C@H](CO)[C@@H](O)[C@H](O)[C@H]3O)[C@@H](O)[C@H]2O)c(=O)[nH]1 | – | – | – | – | Ratio EC50 [10]: 26; Ratio EC50 [11]: 7
O=P(O)(O)OP(=O)(O)OP(=O)(O)OC[C@H]1O[C@@H](n2cnc3c(O)ncnc32)[C@H](O)[C@@H]1O | – | – | – | – | Ratio EC50 (Oocyte): 13
O=c1ccn([C@@H]2O[C@H](COP(=O)(O)OP(=O)(O)OP(=O)(O)OP(=O)(O)O)[C@@H](O)[C@H]2O)c(=O)[nH]1 | 7300 nM | 3900 nM | – | – | –
O=c1[nH]/c(=N\OCCCc2ccccc2)ccn1[C@@H]1O[C@H](COP(=O)(O)OP(=O)(O)OP(=O)(O)O)[C@@H](O)[C@H]1O | – | – | – | – | Ratio EC50 (P2Y purinoceptor 2 [6]): 28; Ratio EC50 (1321-N1): 32
O=c1ccn([C@@H]2O[C@H](COP(=O)(O)OP(=O)(O)C(Cl)(Cl)P(=O)(O)O)[C@@H](O)[C@H]2O)c(=O)[nH]1 | – | 9600 nM | < 50% | – | Activity (P2Y purinoceptor 4 [4]): inactive

Continued, in another order:

EC50 (P2Y purinoceptor 4 [1]) | EC50 (P2Y purinoceptor 2 [2]) | Activity (P2Y purinoceptor 6 [3]) | EC50 (P2Y purinoceptor 6 [7]) | SMILES | also measured
– | – | < 50% | – | COc1cccc(OP(=O)(O)OP(=O)(O)OP(=O)(O)OP(=O)(O)OC[C@H]2O[C@@H](n3ccc(=O)[nH]c3=O)[C@H](O)[C@@H]2O)c1 | Activity (P2Y purinoceptor 4 [4]): inactive; Activity (P2Y purinoceptor 2 [5]): < 50%
– | – | inactive | – | O=c1ccn([C@@H]2O[C@H](COP(=O)(O)OP(=O)(O)C(Cl)(Cl)P(=O)(O)OP(=O)(O)O[C@H]3O[C@H](CO)[C@@H](O)[C@H](O)[C@H]3O)[C@@H](O)[C@H]2O)c(=O)[nH]1 | Activity (P2Y purinoceptor 4 [4]): inactive; Activity (P2Y purinoceptor 2 [5]): < 50%
670 nM | 2640 nM | – | 7510 nM | O=c1[nH]/c(=N\OCc2ccccc2)ccn1[C@@H]1O[C@H](COP(=O)(O)OP(=O)(O)OP(=O)(O)OP(=O)(O)O[C@H]2O[C@H](CO)[C@@H](O)[C@H](F)[C@H]2O)[C@@H](O)[C@H]1O | –
310 nM | 500 nM | – | 1440 nM | CONc1ccn([C@@H]2O[C@H](COP(=O)(O)OP(=O)(O)OP(=O)(O)OP(=O)(O)O[C@H]3O[C@H](CO)[C@@H](O)[C@H](F)[C@H]3O)[C@@H](O)[C@H]2O)c(=O)n1 | –
– | – | < 50% | – | CC(C)(C)O/N=c1/ccn([C@@H]2O[C@H](COP(=O)(O)OP(=O)(O)OP(=O)(O)O)[C@@H](O)[C@H]2O)c(=O)[nH]1 | –
62 nM | 710 nM | – | 950 nM | O=c1ccn([C@@H]2O[C@H](COP(=O)(O)OP(=O)(O)OP(=O)(O)OP(=O)(O)O[C@H]3O[C@H](CO)[C@@H](O)[C@H](F)[C@H]3O)[C@@H](O)[C@H]2O)c(=O)[nH]1 | Ratio EC50 (P2Y purinoceptor 2 [6]): 11.5; Ratio EC50 (1321-N1): 15.3
80 nM | 55 nM | – | – | O=c1ccn([C@@H]2O[C@H](COP(=O)(O)OP(=O)(O)OP(=O)(O)O)[C@@H](O)[C@H]2O)c(=O)[nH]1 [URIDINE TRIPHOSPHATE] | –
– | – | inactive | – | O=c1ccn([C@@H]2O[C@H](COP(=O)(O)OP(=O)(O)C(Cl)(Cl)P(=O)(O)O)[C@@H](O)[C@H]2O)c(=S)[nH]1 | Activity (P2Y purinoceptor 4 [4]): inactive
183 nM | 770 nM | – | 1170 nM | O=c1ccn([C@@H]2O[C@H](COP(=O)(O)OP(=O)(O)OP(=O)(O)OP(=O)(O)O[C@H]3O[C@H](CO)[C@@H](O)[C@@H](O)[C@H]3O)[C@@H](O)[C@H]2O)c(=O)[nH]1 | –
910 nM | 1890 nM | – | 5460 nM | CC(=O)N[C@H]1[C@@H](OP(=O)(O)OP(=O)(O)OP(=O)(O)OP(=O)(O)OC[C@H]2O[C@@H](n3ccc(=O)[nH]c3=O)[C@H](O)[C@@H]2O)O[C@H](CO)[C@@H](O)[C@@H]1O | –
227 nM | 490 nM | – | 1650 nM | O=C(O)[C@H]1O[C@H](OP(=O)(O)OP(=O)(O)OP(=O)(O)OP(=O)(O)OC[C@H]2O[C@@H](n3ccc(=O)[nH]c3=O)[C@H](O)[C@@H]2O)[C@H](O)[C@@H](O)[C@@H]1O | –
4480 nM | 3720 nM | – | 12100 nM | O=c1ccn([C@@H]2O[C@H](COP(=O)(O)OP(=O)(O)OP(=O)(O)OP(=O)(O)O[C@H]3O[C@H](CO)[C@@H](O)[C@H](O)[C@@H]3O)[C@@H](O)[C@H]2O)c(=O)[nH]1 | –
220 nM | 620 nM | – | 1640 nM | O=c1ccn([C@@H]2O[C@H](COP(=O)(O)OP(=O)(O)OP(=O)(O)OP(=O)(O)O[C@H]3O[C@H](CO)[C@@H](F)[C@H](O)[C@H]3O)[C@@H](O)[C@H]2O)c(=O)[nH]1 | –
23 nM | 640 nM | – | 740 nM | O=c1nc(NOCCCc2ccccc2)ccn1[C@@H]1O[C@H](COP(=O)(O)OP(=O)(O)OP(=O)(O)O)[C@@H](O)[C@H]1O | –
